Data from ChEMBL document CHEMBL1123757, “Selective thromboxane synthetase inhibitors and antihypertensive agents. New derivatives of 4-hydrazino-5H-pyridazino[4,5-b]indole, 4-hydrazinopyridazino[4,5-a]indole, and related compounds” (J Med Chem, 1987).

Assays:
[1] = tested on: Rattus norvegicus; assay: Antihypertensive activity in spontaneously hypertensive rats (SHR) measured by percentage fall in arterial pressure (AP) at 25 mg/kg administered perorally at 3 h; type: functional, Artery; settings: route oral
Method in brief: (§1)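 Oral dosing at 2.5 mL/kg to unanesthetized male and female Okamoto-strain SHR (8 weeks old, 300–350 g, systolic pressure ≥190 mmHg, heart rate 400–650 beats/min), five per dose. Vehicle was normal saline or saline with 0.2% (carboxymethyl)cellulose and 1.0% Tween 80. AP measured on the tail by mechanical transduction at set times; expressed as percentage fall from control.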

[2] = tested on: Rattus norvegicus; assay: Antihypertensive activity in spontaneously hypertensive rats (SHR) measured by percentage fall in arterial pressure (AP) at 25 mg/kg administered perorally at 5 h; type: functional, Artery; settings: route oral; method in brief: as §1
[3] = tested on: Rattus norvegicus; assay: Antihypertensive activity in spontaneously hypertensive rats (SHR) measured by percentage fall in arterial pressure (AP) at 5 mg/kg administered intraperitoneally at 1 h; type: functional, Artery; settings: route intraperitoneal
Method in brief: (§2)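 Unanesthetized Okamoto-strain SHR, male and female, 8 weeks old, 300–350 g, systolic pressure ≥190 mmHg, heart rate 400–650 beats/min; five animals per dose. Given ip at 2.5 mL/kg, dissolved or suspended in normal saline or saline with 0.2% (carboxymethyl)cellulose and 1.0% Tween 80. Tail AP and CR recorded by mechanical transduction at set times; reported as percentage fall from control.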

[4] = tested on: Rattus norvegicus; assay: Antihypertensive activity in spontaneously hypertensive rats (SHR) measured by percentage fall in arterial pressure (AP) at 5 mg/kg administered intraperitoneally at 24 h; type: functional, Artery; settings: route intraperitoneal; method in brief: as §2
[5] = tested on: Rattus norvegicus; assay: Antihypertensive activity in spontaneously hypertensive rats (SHR) measured by percentage fall in arterial pressure (AP) at 5 mg/kg administered intraperitoneally at 5 h; type: functional, Artery; settings: route intraperitoneal; method in brief: as §2
[6] = tested on: Rattus norvegicus; assay: Antihypertensive activity in spontaneously hypertensive rats (SHR) measured by percentage fall in arterial pressure (AP) at 25 mg/kg administered intraperitoneally at 5 h; type: functional, Artery; settings: route intraperitoneal; method in brief: as §2
[7] = tested on: Rattus norvegicus; assay: Antihypertensive activity in spontaneously hypertensive rats (SHR) measured by percentage fall in arterial pressure (AP) at 25 mg/kg administered perorally at 1 h; type: functional, Artery; settings: route oral; method in brief: as §1
[8] = tested on: Rattus norvegicus; assay: Antihypertensive activity in spontaneously hypertensive rats (SHR) measured by percentage fall in cardiac rhythm (CR) at 1 mg/kg administered intraperitoneally at 3 h; type: functional, Heart; settings: route intraperitoneal; method in brief: as §2
[9] = tested on: Rattus norvegicus; assay: Antihypertensive activity in spontaneously hypertensive rats (SHR) measured by percentage fall in cardiac rhythm (CR) at 1 mg/kg administered intraperitoneally at 5 h; type: functional, Heart; settings: route intraperitoneal; method in brief: as §2
[10] = tested on: Rattus norvegicus; assay: Antihypertensive activity in spontaneously hypertensive rats (SHR) measured by percentage fall in cardiac rhythm (CR) at 25 mg/kg administered intraperitoneally at 1 h; type: functional, Heart; settings: route intraperitoneal; method in brief: as §2
[11] = tested on: Rattus norvegicus; assay: Antihypertensive activity in spontaneously hypertensive rats (SHR) measured by percentage fall in cardiac rhythm (CR) at 25 mg/kg administered perorally at 3 h; type: functional, Heart; settings: route oral
Method in brief: (§3)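 Conscious SHR (Okamoto strain), 8 weeks old, male and female, 300–350 g, systolic BP ≥190 mmHg, CR 400–650 beats/min. Given ip or po at 2.5 mL/kg in normal saline or saline with 0.2% (carboxymethyl)cellulose and 1.0% Tween 80. Tail AP and CR recorded by mechanical transduction at 1, 3, 5 and 24 h, five animals per dose. Effect expressed as % fall versus control.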

[12] = tested on: Rattus norvegicus; assay: Antihypertensive activity in spontaneously hypertensive rats (SHR) measured by percentage fall in cardiac rhythm (CR) at 25 mg/kg administered perorally at 5 h; type: functional, Heart; settings: route oral; method in brief: as §3
[13] = tested on: Rattus norvegicus; assay: Antihypertensive activity in spontaneously hypertensive rats (SHR) measured by percentage fall in cardiac rhythm (CR) at 5 mg/kg administered intraperitoneally at 1 h; type: functional, Heart; settings: route intraperitoneal; method in brief: as §3
[14] = tested on: Rattus norvegicus; assay: Antihypertensive activity in spontaneously hypertensive rats (SHR) measured by percentage fall in cardiac rhythm (CR) at 5 mg/kg administered intraperitoneally at 24 h; type: functional, Heart; settings: route intraperitoneal; method in brief: as §3
[15] = tested on: Rattus norvegicus; assay: Antihypertensive activity in spontaneously hypertensive rats (SHR) measured by percentage fall in cardiac rhythm (CR) at 5 mg/kg administered intraperitoneally at 3 h; type: functional, Heart; settings: route intraperitoneal; method in brief: as §3
[16] = tested on: Rattus norvegicus; assay: Antihypertensive activity in spontaneously hypertensive rats (SHR) measured by percentage fall in cardiac rhythm (CR) at 5 mg/kg administered intraperitoneally at 5 h; type: functional, Heart; settings: route intraperitoneal; method in brief: as §3
[17] = tested on: Rattus norvegicus; assay: Antihypertensive activity in spontaneously hypertensive rats (SHR) measured by percentage fall in cardiac rhythm (CR) at 1 mg/kg administered intraperitoneally at 1 h; type: functional, Heart; settings: route intraperitoneal; method in brief: as §2
[18] = tested on: Rattus norvegicus; assay: Antihypertensive activity in spontaneously hypertensive rats (SHR) measured by percentage fall in cardiac rhythm (CR) at 25 mg/kg administered intraperitoneally at 24 h; type: functional, Heart; settings: route intraperitoneal; method in brief: as §2
[19] = tested on: Rattus norvegicus; assay: Antihypertensive activity in spontaneously hypertensive rats (SHR) measured by percentage fall in cardiac rhythm (CR) at 25 mg/kg administered intraperitoneally at 3 h; type: functional, Heart; settings: route intraperitoneal; method in brief: as §2
[20] = tested on: Rattus norvegicus; assay: Antihypertensive activity in spontaneously hypertensive rats (SHR) measured by percentage fall in cardiac rhythm (CR) at 25 mg/kg administered intraperitoneally at 5 h; type: functional, Heart; settings: route intraperitoneal; method in brief: as §3
[21] = tested on: Rattus norvegicus; assay: Antihypertensive activity in spontaneously hypertensive rats (SHR) measured by percentage fall in cardiac rhythm (CR) at 25 mg/kg administered perorally at 1 h; type: functional, Heart; settings: route oral; method in brief: as §3
[22] = tested on: Rattus norvegicus; assay: Antihypertensive activity in spontaneously hypertensive rats (SHR) measured by percentage fall in arterial pressure (AP) at 1 mg/kg administered intraperitoneally at 3 h; type: functional, Artery; settings: route intraperitoneal; method in brief: as §2
[23] = tested on: Rattus norvegicus; assay: Antihypertensive activity in spontaneously hypertensive rats (SHR) measured by percentage fall in arterial pressure (AP) at 25 mg/kg administered intraperitoneally at 1 h; type: functional, Artery; settings: route intraperitoneal; method in brief: as §2
[24] = tested on: Rattus norvegicus; assay: Antihypertensive activity in spontaneously hypertensive rats (SHR) measured by percentage fall in arterial pressure (AP) at 25 mg/kg administered intraperitoneally at 24 h; type: functional, Artery; settings: route intraperitoneal; method in brief: as §2
[25] = tested on: Rattus norvegicus; assay: Antihypertensive activity in spontaneously hypertensive rats (SHR) measured by percentage fall in arterial pressure (AP) at 25 mg/kg administered intraperitoneally at 3 h; type: functional, Artery; settings: route intraperitoneal; method in brief: as §2
[26] = tested on: Rattus norvegicus; assay: Antihypertensive activity in spontaneously hypertensive rats (SHR) measured by percentage fall in arterial pressure (AP) at 5 mg/kg administered intraperitoneally at 3 h; type: functional, Artery; settings: route intraperitoneal; method in brief: as §2

Br.Br.NNc1[nH]ncc2c3cc(O)ccc3nc1-2
Decrease in AP [1]: 27% | Decrease in AP [2]: 8% | Decrease in AP [3]: 27% | Decrease in AP [4]: 6% | Decrease in AP [5]: 10% | Decrease in AP [6]: 63% | Decrease in AP [7]: 29% | Decrease in CR [8]: 13% | Decrease in CR [9]: 19% | Decrease in CR [10]: 19% | Decrease in CR [11]: 24% | Decrease in CR [12]: 8% | Decrease in CR [13]: 64% | Decrease in CR [14]: 28% | Decrease in CR [15]: 30% | Decrease in CR [16]: 24% | Decrease in CR [17]: 22% | Decrease in CR [18]: 18% | Decrease in CR [19]: 16% | Decrease in CR [20]: 44% | Decrease in CR [21]: 17% | Decrease in AP [22]: -6% | Decrease in AP [23]: 70% | Decrease in AP [24]: 28% | Decrease in AP [25]: 67% | Decrease in AP [26]: 16%
